Calls of active or inactive are those of the source. The calls are words filed in the database; no cut-off is given here.
Columns and labels:
HOP-62 = test: Cytotoxicity against human HOP62 cells after 48 hrs by SRB assay; assay type: functional; settings: HOP-62, 48 h
Procedure, shortened: (§1)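 GI50 was determined in the NCI Developmental Therapeutics Program in vitro 60-line cancer screen. Tumour lines were maintained in RPMI 1640 containing 5% FBS and 2 mM L-glutamine. Cells were inoculated at 5000–40 000 cells/well according to each line's doubling time before drug exposure.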

NCI-H23 = test: Cytotoxicity against human NCI-H23 cells after 48 hrs by SRB assay; assay type: functional; settings: NCI-H23, 48 h
Procedure, shortened: (§2)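 GI50 from the NCI Developmental Therapeutics Program in vitro human tumor cell screen. Cell lines were maintained in RPMI 1640 with 5% fetal bovine serum and 2 mM L-glutamine. They were seeded at 5000–40 000 cells/well, depending on each line's doubling time, then exposed to drug for 48 h at 37 °C, 5% CO2.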

NCI-H460 = test: Cytotoxicity against human NCI-H460 cells after 48 hrs by SRB assay; assay type: functional; settings: NCI-H460, 48 h; procedure, shortened: as §2
HCT-116 = test: Cytotoxicity against human HCT116 cells after 48 hrs by SRB assay; assay type: functional; settings: HCT-116, 48 h; procedure, shortened: as §1
[1] = Cytotoxicity against human HCT15 cells after 48 hrs by SRB assay; assay type: functional; settings: HCT-15, 48 h; procedure, shortened: as §1
HT-29 = test: Cytotoxicity against human HT-29 cells after 48 hrs by SRB assay; assay type: functional; settings: HT-29, 48 h; procedure, shortened: as §1
SW-620 = test: Cytotoxicity against human SW620 cells after 48 hrs by SRB assay; assay type: functional; settings: SW-620, 48 h
Procedure, shortened: (§3)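 GI50 from the NCI-60 DTP human tumour line screen. Lines grown in RPMI 1640 with 5% fetal bovine serum and 2 mM L-glutamine, plated at 5000–40 000 cells/well according to doubling time. Incubated 48 h at 37 °C, 5% CO2.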

SF-295 = test: Cytotoxicity against human SF295 cells after 48 hrs by SRB assay; assay type: functional; settings: SF-295, 48 h; procedure, shortened: as §2
SF-539 = test: Cytotoxicity against human SF539 cells after 48 hrs by SRB assay; assay type: functional; settings: SF-539, 48 h; procedure, shortened: as §2
SNB-19 = test: Cytotoxicity against human SNB19 cells after 48 hrs by SRB assay; assay type: functional; settings: SNB-19, 48 h; procedure, shortened: as §3
U-251 = test: Cytotoxicity against human U251 cells after 48 hrs by SRB assay; assay type: functional; settings: U-251, 48 h; procedure, shortened: as §3
Malme-3M = test: Cytotoxicity against human MALME-3M cells after 48 hrs by SRB assay; assay type: functional; procedure, shortened: as §1
M14 = test: Cytotoxicity against human M14 cells after 48 hrs by SRB assay; assay type: functional; settings: M14, 48 h; procedure, shortened: as §1
MDA-MB-435 = test: Cytotoxicity against human MDA-MB-435 cells after 48 hrs by SRB assay; assay type: functional; settings: MDA-MB-435, 48 h; procedure, shortened: as §2
SK-MEL-2 = test: Cytotoxicity against human SK-MEL-2 cells after 48 hrs by SRB assay; assay type: functional; settings: SK-MEL-2, 48 h; procedure, shortened: as §2
SK-MEL-5 = test: Cytotoxicity against human SK-MEL-5 cells after 48 hrs by SRB assay; assay type: functional; settings: SK-MEL-5, 48 h; procedure, shortened: as §2
[2] = Cytotoxicity against human UACC257 cells after 48 hrs by SRB assay; assay type: functional; settings: UACC-257, 48 h; procedure, shortened: as §3
[3] = Cytotoxicity against human UACC62 cells after 48 hrs by SRB assay; assay type: functional; settings: UACC-62, 48 h; procedure, shortened: as §3
[4] = Cytotoxicity against human OVCAR3 cells after 48 hrs by SRB assay; assay type: functional; settings: OVCAR-3, 48 h; procedure, shortened: as §2
[5] = Cytotoxicity against human OVCAR8 cells after 48 hrs by SRB assay; assay type: functional; settings: OVCAR-8, 48 h; procedure, shortened: as §2
786-0 = test: Cytotoxicity against human 786-0 cells after 48 hrs by SRB assay; assay type: functional; settings: 786-0, 48 h; procedure, shortened: as §1
A498 = test: Cytotoxicity against human A498 cells after 48 hrs by SRB assay; assay type: functional; settings: A498, 48 h; procedure, shortened: as §1
ACHN = test: Cytotoxicity against human ACHN cells after 48 hrs by SRB assay; assay type: functional; procedure, shortened: as §1
RXF 393 = test: Cytotoxicity against human RXF393 cells after 48 hrs by SRB assay; assay type: functional; settings: RXF 393, 48 h; procedure, shortened: as §2
TK-10 = test: Cytotoxicity against human TK10 cells after 48 hrs by SRB assay; assay type: functional; settings: TK-10, 48 h; procedure, shortened: as §3
[6] = Cytotoxicity against human UO31 cells after 48 hrs by SRB assay; assay type: functional; settings: UO-31, 48 h; procedure, shortened: as §3
PC-3 = test: Cytotoxicity against human PC3 cells after 48 hrs by SRB assay; assay type: functional; settings: PC-3, 48 h; procedure, shortened: as §2
DU-145 = test: Cytotoxicity against human DU145 cells after 48 hrs by SRB assay; assay type: functional; settings: DU-145, 48 h; procedure, shortened: as §1
MCF7 = test: Cytotoxicity against human MCF7 cells after 48 hrs by SRB assay; assay type: functional; settings: MCF7, 48 h; procedure, shortened: as §1
MDA-MB-231 = test: Cytotoxicity against human MDA-MB-231 cells after 48 hrs by SRB assay; assay type: functional; settings: MDA-MB-231, 48 h; procedure, shortened: as §2
BT-549 = test: Cytotoxicity against human BT549 cells after 48 hrs by SRB assay; assay type: functional; settings: BT-549, 48 h; procedure, shortened: as §1
MDA-MB-468 = test: Cytotoxicity against human MDA-MB-468 cells after 48 hrs by SRB assay; assay type: functional; settings: MDA-MB-468, 48 h; procedure, shortened: as §2
[7] = Induction of [32P]-labeled 49-mer oligonucleotide duplex DNA 12 interstrand cross-linking (unknown origin) at purine nucleotide site using compound radiolabeled at 5' of 12b in phosphate buffer at pH 7 at 90 degC after 30 mins by PAGE
[8] = Induction of [32P]-labeled 49-mer oligonucleotide duplex DNA 12 interstrand cross-linking (unknown origin) at purine nucleotide site using compound radiolabeled at 5' of 12a at 90 deg C after 30 mins by PAGE in presence of piperidine
Procedure, shortened: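 Cross-linked duplex, with strand 12a 32P-labelled at the 5′ end, heated at 90 °C either in phosphate buffer pH 7.0 or in 1.0 M piperidine. Cleavage sites were assigned by denaturing PAGE against G + A sequencing and Fe·EDTA markers.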

[9] = Induction of [32P]-labeled 49-mer oligonucleotide duplex DNA 12 interstrand cross-linking (unknown origin) at purine nucleotide site using compound radiolabeled at 5' of 12b at 90 deg C after 30 mins by PAGE in presence of piperidine
[10] = Induction of [32P]-labeled 49-mer oligonucleotide duplex DNA 12 interstrand cross-linking (unknown origin) at purine nucleotide site using compound radiolabeled at 3' of 12a at 90 deg C after 30 mins by PAGE in presence of piperidine
CCRF-CEM = test: Cytotoxicity against human CCRF-CEM cells after 48 hrs by SRB assay; assay type: functional; procedure, shortened: as §1
HL-60(TB) = test: Cytotoxicity against human HL-60(TB) cells after 48 hrs by SRB assay; assay type: functional; settings: HL-60, 48 h; procedure, shortened: as §1
K562 = test: Cytotoxicity against human K562 cells after 48 hrs by SRB assay; assay type: functional; settings: K562, 48 h; procedure, shortened: as §1
MOLT-4 = test: Cytotoxicity against human MOLT4 cells after 48 hrs by SRB assay; assay type: functional; settings: MOLT-4, 48 h; procedure, shortened: as §2
SR = test: Cytotoxicity against human SR cells after 48 hrs by SRB assay; assay type: functional; procedure, shortened: as §3
[11] = Cytotoxicity against human EKVX cells after 48 hrs by SRB assay; assay type: functional; procedure, shortened: as §1

## CC1(C)OB(c2ccc(N(CCCl)CCCl)cc2)OC1(C)C
HOP-62
  GI50: 10.9 µM
NCI-H23
  GI50: 4.57 µM
NCI-H460
  GI50: 0.33 µM
HCT-116
  GI50: 11.6 µM
[1]
  GI50: 13.2 µM
HT-29
  GI50: 13.8 µM
SW-620
  GI50: 11.3 µM
SF-295
  GI50: 2.11 µM
SF-539
  GI50: 5.7 µM
SNB-19
  GI50: 8.06 µM
U-251
  GI50: 3.75 µM
Malme-3M
  GI50: 17.5 µM
M14
  GI50: 5.1 µM
MDA-MB-435
  GI50: 14.2 µM
SK-MEL-2
  GI50: 22.1 µM
SK-MEL-5
  GI50: 14.5 µM
[2]
  GI50: 11.6 µM
[3]
  GI50: 6.12 µM
[4]
  GI50: 14.6 µM
[5]
  GI50: 7.83 µM
786-0
  GI50: 5.35 µM
A498
  GI50: 2.81 µM
ACHN
  GI50: 3.64 µM
RXF 393
  GI50: 10.3 µM
TK-10
  GI50: 16.7 µM
[6]
  GI50: 5.78 µM
PC-3
  GI50: 14.3 µM
DU-145
  GI50: 4.25 µM
MCF7
  GI50: 4.12 µM
MDA-MB-231
  GI50: 16.5 µM
BT-549
  GI50: 10.5 µM
MDA-MB-468
  GI50: 1.6 µM
[7]
  Activity: Active
[8]
  Activity: Active
[9]
  Activity: Active
[10]
  Activity: Active
CCRF-CEM
  GI50: 3.34 µM
HL-60(TB)
  GI50: 4.66 µM
K562
  GI50: 17.2 µM
MOLT-4
  GI50: 3.48 µM
SR
  GI50: 0.63 µM
[11]
  GI50: 18.6 µM

## CC1(C)OB(c2ccc(N(CCBr)CCOS(C)(=O)=O)cc2)OC1(C)C
[7]
  Activity: Active
[8]
  Activity: Active
[9]
  Activity: Active
[10]
  Activity: Active

## CC1(C)OB(c2ccc(N(CCBr)CCBr)cc2)OC1(C)C
[7]
  Activity: Active
[8]
  Activity: Active
[9]
  Activity: Active
[10]
  Activity: Active

— ChEMBL document CHEMBL3286203, “Reactive oxygen species (ROS) inducible DNA cross-linking agents and their effect on cancer cells and normal lymphocytes” (J Med Chem, 2014)
